According to ChEMBL document CHEMBL3994650, “New 1,4-dihydro[1,8]naphthyridine derivatives as DNA gyrase inhibitors” (Bioorg Med Chem Lett, 2017):
≈ marks a conversion by molar mass, not a printed value. Calls of active or inactive are those of the source. The rule behind the calls is not given here.

Tests used:
Salmonella typhimurium [1] = assay: Mutagenicity in Salmonella typhimurium TA100 assessed as increase in revertant colonies at 2.5 mg/ml in presence of Sprague-Dawley rat liver S9 fraction by Ames test relative to basal level; type: toxicity; conditions: salmonella enterica subsp. enterica serovar typhimurium
Outline: (§1)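 Ames microplate format assay with strains TA98 and TA100, run with and without S9. Positive wells were counted per condition. The run was valid if positive controls gave more than 25 positive wells and negative controls fewer than 8.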

Listeria monocytogenes = assay: Antibacterial activity against Listeria monocytogenes ATCC 7644 incubated after 24 hrs by resazurin dye based broth microdilution assay; type: functional; conditions: ATCC 7644, 24 h
Salmonella typhimurium [2] = assay: Mutagenicity in Salmonella typhimurium TA98 assessed as increase in revertant colonies at 0.625 mg/ml in presence of Sprague-Dawley rat liver S9 fraction by Ames test relative to basal level; type: toxicity; conditions: salmonella enterica subsp. enterica serovar typhimurium; outline: as §1
Salmonella typhimurium [3] = assay: Mutagenicity in Salmonella typhimurium TA98 assessed as increase in revertant colonies at 1.25 mg/ml in presence of Sprague-Dawley rat liver S9 fraction by Ames test relative to basal level; type: toxicity; conditions: salmonella enterica subsp. enterica serovar typhimurium; outline: as §1
Salmonella typhimurium [4] = assay: Mutagenicity in Salmonella typhimurium TA98 assessed as increase in revertant colonies at 0.156 mg/ml in absence of Sprague-Dawley rat liver S9 fraction by Ames test relative to basal level; type: toxicity; conditions: salmonella enterica subsp. enterica serovar typhimurium; outline: as §1
Salmonella typhimurium [5] = assay: Mutagenicity in Salmonella typhimurium TA98 assessed as increase in revertant colonies at 2.5 mg/ml in presence of Sprague-Dawley rat liver S9 fraction by Ames test relative to basal level; type: toxicity; conditions: salmonella enterica subsp. enterica serovar typhimurium; outline: as §1
Salmonella typhimurium [6] = assay: Mutagenicity in Salmonella typhimurium TA100 assessed as increase in revertant colonies at 0.156 mg/ml in absence of Sprague-Dawley rat liver S9 fraction by Ames test relative to basal level; type: toxicity; conditions: salmonella enterica subsp. enterica serovar typhimurium; outline: as §1
Staphylococcus aureus [7] = assay: Antibacterial activity against Staphylococcus aureus ATCC 25923 incubated after 24 hrs by resazurin dye based broth microdilution assay; type: functional; conditions: ATCC 25923, 24 h
Salmonella typhimurium [8] = assay: Mutagenicity in Salmonella typhimurium TA98 assessed as increase in revertant colonies at 5 mg/ml in presence of Sprague-Dawley rat liver S9 fraction by Ames test relative to basal level; type: toxicity; conditions: salmonella enterica subsp. enterica serovar typhimurium; outline: as §1
Escherichia coli [9] = assay: Antibacterial activity against Escherichia coli ATCC 35218 incubated after 24 hrs by resazurin dye based broth microdilution assay; type: functional; conditions: ATCC 35218, 24 h
Escherichia coli [10] = assay: Antibacterial activity against Escherichia coli ATCC 25922 incubated after 24 hrs by resazurin dye based broth microdilution assay; type: functional; conditions: ATCC 25922, 24 h
Salmonella typhimurium [11] = assay: Mutagenicity in Salmonella typhimurium TA98 assessed as increase in revertant colonies at 2.5 mg/ml in absence of Sprague-Dawley rat liver S9 fraction by Ames test relative to basal level; type: toxicity; conditions: salmonella enterica subsp. enterica serovar typhimurium; outline: as §1
Staphylococcus aureus [12] = assay: Antibacterial activity against Staphylococcus aureus ATCC 25923 assessed as decrease in ATP level at […] ug/ml after 24 hrs by BacTiter-Glo reagent based bioluminescence assay; type: functional
Klebsiella pneumoniae = assay: Antibacterial activity against Klebsiella pneumoniae ATCC 700603 incubated after 24 hrs by resazurin dye based broth microdilution assay; type: functional; conditions: Klebsiella pneumoniae, 700603, 24 h
Salmonella typhimurium [13] = assay: Mutagenicity in Salmonella typhimurium TA100 assessed as increase in revertant colonies at 5 mg/ml in presence of Sprague-Dawley rat liver S9 fraction by Ames test relative to basal level; type: toxicity; conditions: salmonella enterica subsp. enterica serovar typhimurium; outline: as §1
Enterococcus faecalis [14] = assay: Antibacterial activity against Enterococcus faecalis ATCC 51299 incubated after 24 hrs by resazurin dye based broth microdilution assay; type: functional; conditions: ATCC 51299, 24 h
Salmonella typhimurium [15] = assay: Mutagenicity in Salmonella typhimurium TA100 assessed as increase in revertant colonies at 0.625 mg/ml in presence of Sprague-Dawley rat liver S9 fraction by Ames test relative to basal level; type: toxicity; conditions: salmonella enterica subsp. enterica serovar typhimurium; outline: as §1
[16] = Selectivity index, ratio of IC50 for mouse NIH/3T3 cells to MIC90 for Pseudomonas aeruginosa ATCC 27853; type: toxicity; conditions: read-out: Selectivity Index
Salmonella typhimurium [17] = assay: Mutagenicity in Salmonella typhimurium TA98 assessed as increase in revertant colonies at 0.3125 mg/ml in presence of Sprague-Dawley rat liver S9 fraction by Ames test relative to basal level; type: toxicity; conditions: salmonella enterica subsp. enterica serovar typhimurium; outline: as §1
[18] = test system: Escherichia coli ATCC 25922; assay: Inhibition of Escherichia coli DNA gyrase assessed as inhibition of enzyme-mediated supercoiling of relaxed pHOT1 DNA substrate after 30 mins by gel electrophoresis method
Outline: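 E. coli DNA gyrase (1 U) was incubated with relaxed pHOT1 DNA substrate (0.25 µg) for 30 min at 37 °C. Compounds were tested at 15.6, 7.8, 3.9 and 1.95 µg/L. Controls were supercoiled DNA, relaxed DNA, relaxed DNA plus gyrase, and 1% DMSO. Supercoiling was read by agarose gel electrophoresis.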

Salmonella typhimurium [19] = assay: Mutagenicity in Salmonella typhimurium TA100 assessed as increase in revertant colonies at 0.625 mg/ml in absence of Sprague-Dawley rat liver S9 fraction by Ames test relative to basal level; type: toxicity; conditions: salmonella enterica subsp. enterica serovar typhimurium; outline: as §1
[20] = Selectivity index, ratio of IC50 for mouse NIH/3T3 cells to MIC90 for Klebsiella pneumoniae ATCC 700603; type: toxicity; conditions: read-out: Selectivity Index
Salmonella typhimurium [21] = assay: Mutagenicity in Salmonella typhimurium TA98 assessed as increase in revertant colonies at 0.625 mg/ml in absence of Sprague-Dawley rat liver S9 fraction by Ames test relative to basal level; type: toxicity; conditions: salmonella enterica subsp. enterica serovar typhimurium; outline: as §1
Salmonella typhimurium [22] = assay: Mutagenicity in Salmonella typhimurium TA98 assessed as increase in revertant colonies at 5 mg/ml in absence of Sprague-Dawley rat liver S9 fraction by Ames test relative to basal level; type: toxicity; conditions: salmonella enterica subsp. enterica serovar typhimurium; outline: as §1
Enterococcus faecalis [23] = assay: Antibacterial activity against Enterococcus faecalis ATCC 29212 incubated after 24 hrs by resazurin dye based broth microdilution assay; type: functional; conditions: ATCC 29212, 24 h
Salmonella typhimurium [24] = assay: Mutagenicity in Salmonella typhimurium TA98 assessed as increase in revertant colonies at 1.25 mg/ml in absence of Sprague-Dawley rat liver S9 fraction by Ames test relative to basal level; type: toxicity; conditions: salmonella enterica subsp. enterica serovar typhimurium; outline: as §1
Salmonella typhimurium [25] = assay: Mutagenicity in Salmonella typhimurium TA100 assessed as increase in revertant colonies at 0.3125 mg/ml in absence of Sprague-Dawley rat liver S9 fraction by Ames test relative to basal level; type: toxicity; conditions: salmonella enterica subsp. enterica serovar typhimurium; outline: as §1
NIH3T3 = assay: Cytotoxicity against mouse NIH/3T3 cells assessed as reduction in cell proliferation after 24 hrs by MTT assay; type: cell-based; conditions: NIH3T3, 24 h
Salmonella typhimurium [26] = assay: Mutagenicity in Salmonella typhimurium TA100 assessed as increase in revertant colonies at 0.156 mg/ml in presence of Sprague-Dawley rat liver S9 fraction by Ames test relative to basal level; type: toxicity; conditions: salmonella enterica subsp. enterica serovar typhimurium; outline: as §1
Salmonella typhimurium [27] = assay: Mutagenicity in Salmonella typhimurium TA98 assessed as increase in revertant colonies at 0.3125 mg/ml in absence of Sprague-Dawley rat liver S9 fraction by Ames test relative to basal level; type: toxicity; conditions: salmonella enterica subsp. enterica serovar typhimurium; outline: as §1
Salmonella typhimurium [28] = assay: Mutagenicity in Salmonella typhimurium TA100 assessed as increase in revertant colonies at 2.5 mg/ml in absence of Sprague-Dawley rat liver S9 fraction by Ames test relative to basal level; type: toxicity; conditions: salmonella enterica subsp. enterica serovar typhimurium; outline: as §1
[29] = Selectivity index, ratio of IC50 for mouse NIH/3T3 cells to MIC90 for Listeria monocytogenes ATCC 7644; type: toxicity; conditions: read-out: Selectivity Index
Salmonella typhimurium [30] = assay: Mutagenicity in Salmonella typhimurium TA100 assessed as increase in revertant colonies at 0.3125 mg/ml in presence of Sprague-Dawley rat liver S9 fraction by Ames test relative to basal level; type: toxicity; conditions: salmonella enterica subsp. enterica serovar typhimurium; outline: as §1
Salmonella typhimurium [31] = assay: Mutagenicity in Salmonella typhimurium TA100 assessed as increase in revertant colonies at 1.25 mg/ml in presence of Sprague-Dawley rat liver S9 fraction by Ames test relative to basal level; type: toxicity; conditions: salmonella enterica subsp. enterica serovar typhimurium; outline: as §1
Salmonella typhimurium [32] = assay: Mutagenicity in Salmonella typhimurium TA98 assessed as increase in revertant colonies at 0.156 mg/ml in presence of Sprague-Dawley rat liver S9 fraction by Ames test relative to basal level; type: toxicity; conditions: salmonella enterica subsp. enterica serovar typhimurium; outline: as §1
Pseudomonas aeruginosa = assay: Antibacterial activity against Pseudomonas aeruginosa ATCC 27853 incubated after 24 hrs by resazurin dye based broth microdilution assay; type: functional; conditions: ATCC 27853, 24 h
Salmonella typhimurium [33] = assay: Mutagenicity in Salmonella typhimurium TA100 assessed as increase in revertant colonies at 1.25 mg/ml in absence of Sprague-Dawley rat liver S9 fraction by Ames test relative to basal level; type: toxicity; conditions: salmonella enterica subsp. enterica serovar typhimurium; outline: as §1
Salmonella typhimurium [34] = assay: Mutagenicity in Salmonella typhimurium TA100 assessed as increase in revertant colonies at 5 mg/ml in absence of Sprague-Dawley rat liver S9 fraction by Ames test relative to basal level; type: toxicity; conditions: salmonella enterica subsp. enterica serovar typhimurium; outline: as §1

## CN(C)CCCN1CCN(c2nc3c(cc2F)c(=O)c(C(=O)O)cn3-c2ccc(F)cc2F)CC1
Salmonella typhimurium [1]
  fold change (FC): 0
Listeria monocytogenes
  MIC90: 7.8 µg/mL (≈ 15.9 µM)
Salmonella typhimurium [2]
  fold change (FC): 0
Salmonella typhimurium [3]
  fold change (FC): 0
Salmonella typhimurium [4]
  fold change (FC): 0
Salmonella typhimurium [5]
  fold change (FC): 0
Salmonella typhimurium [6]
  fold change (FC): 0
Staphylococcus aureus [7]
  MIC90: 1.95 µg/mL (≈ 3.98 µM)
Salmonella typhimurium [8]
  fold change (FC): 0
Escherichia coli [9]
  MIC90: 1.95 µg/mL (≈ 3.98 µM)
Escherichia coli [10]
  MIC90: 1.95 µg/mL (≈ 3.98 µM)
Salmonella typhimurium [11]
  fold change (FC): 0
Staphylococcus aureus [12]
  Activity: Active
Klebsiella pneumoniae
  MIC90: 7.8 µg/mL (≈ 15.9 µM)
Salmonella typhimurium [13]
  fold change (FC): 0
Enterococcus faecalis [14]
  MIC90: 3.9 µg/mL (≈ 7.97 µM)
Salmonella typhimurium [15]
  fold change (FC): 0
[16]
  selectivity ratio: 54
Salmonella typhimurium [17]
  fold change (FC): 0.11
[18]
  inhibition: Dose-dependent effect
Salmonella typhimurium [19]
  fold change (FC): 0
[20]
  selectivity ratio: 54
Salmonella typhimurium [21]
  fold change (FC): 0
Salmonella typhimurium [22]
  fold change (FC): 0
Enterococcus faecalis [23]
  MIC90: 3.9 µg/mL (≈ 7.97 µM)
Salmonella typhimurium [24]
  fold change (FC): 0
Salmonella typhimurium [25]
  fold change (FC): 0
NIH3T3
  IC50: 440 µg/mL (≈ 899 µM)
Salmonella typhimurium [26]
  fold change (FC): 0
Salmonella typhimurium [27]
  fold change (FC): 0
Salmonella typhimurium [28]
  fold change (FC): 0
[29]
  selectivity ratio: 54
Salmonella typhimurium [30]
  fold change (FC): 0
Salmonella typhimurium [31]
  fold change (FC): 0
Salmonella typhimurium [32]
  fold change (FC): 0
Pseudomonas aeruginosa
  MIC90: 7.8 µg/mL (≈ 15.9 µM)
Salmonella typhimurium [33]
  fold change (FC): 0
Salmonella typhimurium [34]
  fold change (FC): 0
